From PMC8265595 (Neuropharmacology, 2020)
Where “and” joins values, the source holds several entries; their conditions need not be identical. Identical values can stand only once.

Key:
α1β2γ2 GABAA receptor [1] = molecular target: T1, α1β2γ2 GABAA receptor (Homo sapiens, UniProt P14867+P18507+P47870); experiment: Synergy with diazepam, α1β2γ2 in Ltk cells, isobolographic analysis; type: cell-based; settings: for concentration applied alone required to reach 150% effect level: α1β2γ2, isobologram
T1 sequence (P14867 28-456): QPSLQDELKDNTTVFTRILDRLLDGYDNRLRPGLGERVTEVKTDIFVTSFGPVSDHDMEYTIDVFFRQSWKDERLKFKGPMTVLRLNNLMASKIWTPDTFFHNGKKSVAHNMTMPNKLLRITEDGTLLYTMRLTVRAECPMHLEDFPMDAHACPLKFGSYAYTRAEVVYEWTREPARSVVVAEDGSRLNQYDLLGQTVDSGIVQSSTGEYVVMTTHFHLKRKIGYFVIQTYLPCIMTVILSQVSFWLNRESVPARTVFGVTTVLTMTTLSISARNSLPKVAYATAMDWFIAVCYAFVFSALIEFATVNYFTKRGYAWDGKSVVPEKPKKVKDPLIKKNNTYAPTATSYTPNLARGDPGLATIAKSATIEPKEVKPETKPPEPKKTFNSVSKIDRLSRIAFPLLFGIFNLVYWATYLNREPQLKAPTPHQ
T1 sequence (P47870 25-512 limits assumed): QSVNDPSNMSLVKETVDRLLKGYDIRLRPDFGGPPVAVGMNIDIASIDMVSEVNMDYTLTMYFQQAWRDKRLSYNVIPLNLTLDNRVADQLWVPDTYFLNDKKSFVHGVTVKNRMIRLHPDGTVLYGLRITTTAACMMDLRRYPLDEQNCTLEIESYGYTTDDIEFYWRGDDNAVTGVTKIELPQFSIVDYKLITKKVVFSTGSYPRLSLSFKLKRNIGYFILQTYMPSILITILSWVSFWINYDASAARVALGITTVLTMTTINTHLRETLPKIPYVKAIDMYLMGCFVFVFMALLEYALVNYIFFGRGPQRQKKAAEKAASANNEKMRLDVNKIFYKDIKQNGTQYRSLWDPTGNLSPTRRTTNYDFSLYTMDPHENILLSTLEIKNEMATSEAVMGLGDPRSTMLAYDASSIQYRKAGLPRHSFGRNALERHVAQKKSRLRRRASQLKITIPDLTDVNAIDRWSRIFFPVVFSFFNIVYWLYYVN
T1 sequence (P18507 40-475): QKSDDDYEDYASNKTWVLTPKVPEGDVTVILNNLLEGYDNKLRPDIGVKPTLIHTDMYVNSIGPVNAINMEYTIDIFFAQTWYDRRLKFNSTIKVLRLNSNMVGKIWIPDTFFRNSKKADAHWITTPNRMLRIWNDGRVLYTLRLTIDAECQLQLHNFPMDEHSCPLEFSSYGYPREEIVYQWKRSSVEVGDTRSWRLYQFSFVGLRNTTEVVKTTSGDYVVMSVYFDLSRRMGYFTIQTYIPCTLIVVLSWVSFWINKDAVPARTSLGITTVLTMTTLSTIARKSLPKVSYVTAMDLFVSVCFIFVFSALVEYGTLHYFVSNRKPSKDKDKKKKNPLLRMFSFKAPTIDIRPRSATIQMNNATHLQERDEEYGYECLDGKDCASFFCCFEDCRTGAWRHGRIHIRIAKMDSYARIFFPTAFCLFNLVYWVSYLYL

α4β3δ GABAA receptor [2] = molecular target: T2, α4β3δ GABAA receptor (Homo sapiens, UniProt P28472+P48169); experiment: Synergy with diazepam, α4β3δ in CHO cells; type: cell-based
T2 sequence (P48169 36-554): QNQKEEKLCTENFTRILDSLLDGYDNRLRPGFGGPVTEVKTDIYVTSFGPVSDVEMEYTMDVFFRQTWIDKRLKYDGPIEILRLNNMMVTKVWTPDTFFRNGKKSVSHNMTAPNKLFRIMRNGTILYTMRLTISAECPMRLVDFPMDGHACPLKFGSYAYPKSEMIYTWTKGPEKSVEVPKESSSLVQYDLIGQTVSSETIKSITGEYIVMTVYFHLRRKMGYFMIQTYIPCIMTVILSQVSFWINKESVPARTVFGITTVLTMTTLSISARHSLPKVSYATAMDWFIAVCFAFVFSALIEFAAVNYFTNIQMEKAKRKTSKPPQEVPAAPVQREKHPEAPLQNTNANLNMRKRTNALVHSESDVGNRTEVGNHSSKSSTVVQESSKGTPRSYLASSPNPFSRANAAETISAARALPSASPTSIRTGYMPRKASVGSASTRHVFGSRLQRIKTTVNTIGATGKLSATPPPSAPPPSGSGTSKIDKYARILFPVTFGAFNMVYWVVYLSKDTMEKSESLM
T2 sequence (P28472 26-473): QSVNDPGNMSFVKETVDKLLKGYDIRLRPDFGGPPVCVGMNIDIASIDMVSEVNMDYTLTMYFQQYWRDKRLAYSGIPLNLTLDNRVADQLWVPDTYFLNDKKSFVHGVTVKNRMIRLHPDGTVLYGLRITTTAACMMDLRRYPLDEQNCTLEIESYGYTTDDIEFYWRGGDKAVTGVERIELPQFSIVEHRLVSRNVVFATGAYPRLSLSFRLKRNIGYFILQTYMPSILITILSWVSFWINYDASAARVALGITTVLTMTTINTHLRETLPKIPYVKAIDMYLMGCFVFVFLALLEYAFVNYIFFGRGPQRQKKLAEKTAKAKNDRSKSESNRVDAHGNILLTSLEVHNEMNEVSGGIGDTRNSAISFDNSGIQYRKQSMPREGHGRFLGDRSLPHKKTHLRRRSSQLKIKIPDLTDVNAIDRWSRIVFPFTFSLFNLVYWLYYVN
T2 sequence (O14764 17-452 partner limits assumed): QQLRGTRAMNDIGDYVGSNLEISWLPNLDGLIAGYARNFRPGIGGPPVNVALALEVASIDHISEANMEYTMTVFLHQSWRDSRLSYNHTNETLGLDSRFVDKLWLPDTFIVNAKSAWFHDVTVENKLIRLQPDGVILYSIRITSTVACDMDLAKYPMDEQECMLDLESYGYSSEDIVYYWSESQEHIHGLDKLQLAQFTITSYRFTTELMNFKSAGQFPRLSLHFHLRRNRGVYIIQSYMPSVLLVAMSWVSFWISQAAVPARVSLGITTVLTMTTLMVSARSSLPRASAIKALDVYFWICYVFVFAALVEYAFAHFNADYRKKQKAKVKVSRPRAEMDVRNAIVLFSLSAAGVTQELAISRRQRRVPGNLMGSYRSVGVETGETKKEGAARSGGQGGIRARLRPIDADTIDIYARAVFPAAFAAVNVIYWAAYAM

α1β2γ2 GABAA receptor [3] = molecular target: T1, α1β2γ2 GABAA receptor; experiment: P4S concentration-response with and without 200 nM zuranolone, Ltk cells; type: cell-based; settings: for EC50: EC50 of P4S, α1β2γ2, Ltk cells
Outline: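 Ltk cells stably expressing α1β2γ2; whole-cell patch clamp at −80 mV, n = 11. P4S was applied at 0.1–1000 μM in log steps, with or without a fixed 200 nM test compound. Currents were normalized to the maximum current from a saturating GABA concentration.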

PTZ-induced seizures = experiment: Pentylenetetrazole-induced seizures; type: in vivo, mouse; settings: vehicle 751 ± 67 s
β-band EEG power = experiment: PharmacoEEG, β-band EEG power and sleep/wake; type: in vivo; settings: rat; for sleep time: p < 0.05
Outline: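 Adult male Sprague Dawley rats (n = 7 per group) with implanted epidural EEG screw electrodes and EMG were tested after 2 weeks' recovery. After 1 h baseline, they received test compound (0.3, 3 or 20 mg/kg) or vehicle (30% SBECD) PO, followed by 6 h continuous EEG. Sleep/wake was scored in 10 s epochs from EEG/EMG and checked by a blinded expert. Analysis used one-way ANOVA and two-way repeated-measures ANOVA vs vehicle.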

[4] = test system: other ion channel and hormone receptors, including AMPA and NMDA; settings: ref Martinez-Botella et al., 2017; cited from earlier work
[5] = Brain and plasma pharmacokinetics after single IP or PO dose; type: in vivo, mouse; settings: for time of maximum plasma concentration (Cmax) post dose: CD1 mouse; for Cmax / bioavailability: male, CD-1, mouse, plasma, 10 mg/kg
Outline: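 Adult male CD-1 mice received a single 10 mg/kg dose: IP in 15% HP-β-CD or PO in 30% SBECD. Sampling: IP at 0.5–8 h (n = 2 per time point); PO at 0.167–12 h (n = 3 per time point). Plasma (K2 EDTA) and snap-frozen brain were collected. Brain was homogenized in 3 vol PBS, extracted by acetonitrile precipitation with internal standard, and assayed by LC-MS/MS (C18, water:methanol gradient, positive MRM). Brain:plasma ratio from a single point at 1 h.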

[6] = molecular target: human recombinant α2β3γ2 GABAA receptor (Homo sapiens, UniProt P28472+P47869); experiment: IonWorks Barracuda patch clamp, α2β3γ2 in HEK cells; type: cell-based
human recombinant α2β3γ2 GABAA receptor, sequence (P47869 29-451): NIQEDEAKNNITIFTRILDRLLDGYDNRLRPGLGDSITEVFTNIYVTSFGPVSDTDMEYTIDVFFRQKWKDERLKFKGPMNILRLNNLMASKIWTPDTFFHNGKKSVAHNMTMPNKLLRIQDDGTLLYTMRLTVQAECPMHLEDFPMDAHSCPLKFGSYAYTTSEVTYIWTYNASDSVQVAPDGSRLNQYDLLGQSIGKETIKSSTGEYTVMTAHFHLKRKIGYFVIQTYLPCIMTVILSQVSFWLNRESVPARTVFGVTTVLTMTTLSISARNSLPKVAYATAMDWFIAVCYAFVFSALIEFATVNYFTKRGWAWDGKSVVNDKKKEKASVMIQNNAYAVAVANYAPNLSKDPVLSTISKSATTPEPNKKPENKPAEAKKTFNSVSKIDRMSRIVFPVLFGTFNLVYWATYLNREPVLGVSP
human recombinant α2β3γ2 GABAA receptor, sequence (P28472 26-473): as the sequence (P28472 26-473) above
human recombinant α2β3γ2 GABAA receptor, sequence (P18507 40-475 partner): as the sequence (P18507 40-475) above
Outline: (§1)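 HEK cells stably expressing human receptors; automated perforated-patch whole-cell recording at −70 mV. Extracellular buffer pH 7.4; KCl-based intracellular solution pH 7.2. Submaximal GABA applied alone, then co-applied with test compound at half-log steps 0.01–30 μM (0.3% DMSO, 0.02% Cremophor); n = 4 per concentration. GABA: 5 μM α1β3γ2, 2 μM α2β3γ2, 12.5 μM α3β3γ2, 2 μM α5β3γ2. Potentiation = peak with test compound / peak with GABA alone ×100.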

[7] = Plasma and brain concentrations in PTZ behavioral study; type: in vivo; settings: mouse, between 0.3 and 1 mg/kg PO
Outline: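 Plasma and brain were collected from a subset of PTZ-study mice plus satellite PK mice (n = 3–4 per dose) after PO dosing. Brain was homogenized in 3 vol PBS, extracted by acetonitrile protein precipitation with internal standard, and quantified by LC-MS/MS against a spiked calibration curve.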

dentate granule cells = experiment: Acute hippocampal slice recording, tonic current and sIPSCs after washout; type: cell-based, mouse; settings: for tonic current density: 15 min pre-incubation, 30–50 min wash; for sIPSC amplitude / sIPSC decay: after 30–50 min wash
Outline: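 Acute brain slices from postnatal day 21 C57 mice were held in a holding chamber with 0.1 or 1 μM test compound for 15 min. They were then perfused (2 mL/min) with oxygenated ACSF for 30–50 min before whole-cell patch clamp of dentate granule cells (n = 6–7). Tonic current is the baseline shift with 100 μM picrotoxin, divided by capacitance. sIPSCs were inspected visually and only single-peak events were kept.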

[8] = Phase 1, healthy volunteers, ref Hoffmann et al., 2019, cited from earlier work
8 cardiac ion channels = settings: ref Martinez-Botella et al., 2017; cited from earlier work
[9] = molecular target: human recombinant α6β3δ GABAA receptor (Homo sapiens, UniProt P28472+Q16445); experiment: Two electrode voltage clamp, α6β3δ in Xenopus oocytes; type: cell-based
Outline: (§2)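 Xenopus oocytes expressing subunit cDNA; two-electrode voltage clamp at −80 mV, 18 °C, superfused with OR2 medium pH 7.4. Submaximal GABA given alone for 15 s, then co-applied with test compound at half-log steps 0.1–10 μM (0.3% DMSO). GABA: 10 μM for α1β1γ2, 3 μM for α6β3δ. n = 3 cells per concentration. Potentiation = peak amplitude with test compound / GABA alone ×100.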

[10] = molecular target: human recombinant α5β3γ2 GABAA receptor (Homo sapiens, UniProt P28472+P31644); experiment: IonWorks Barracuda patch clamp, α5β3γ2 in HEK cells; type: cell-based
human recombinant α5β3γ2 GABAA receptor, sequence (P31644 32-462): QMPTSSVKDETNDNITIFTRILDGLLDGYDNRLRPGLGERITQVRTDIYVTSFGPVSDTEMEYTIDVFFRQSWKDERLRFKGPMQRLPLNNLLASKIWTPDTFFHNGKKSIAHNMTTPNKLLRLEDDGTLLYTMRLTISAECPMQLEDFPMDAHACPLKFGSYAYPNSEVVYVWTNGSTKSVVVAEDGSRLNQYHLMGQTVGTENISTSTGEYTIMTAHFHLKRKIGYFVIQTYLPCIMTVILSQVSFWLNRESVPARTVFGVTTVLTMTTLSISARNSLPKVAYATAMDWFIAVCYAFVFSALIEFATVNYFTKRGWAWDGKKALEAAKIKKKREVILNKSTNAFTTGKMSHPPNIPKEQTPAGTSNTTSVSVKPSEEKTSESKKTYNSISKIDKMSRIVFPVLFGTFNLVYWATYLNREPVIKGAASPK
human recombinant α5β3γ2 GABAA receptor, sequence (P28472 26-473): as the sequence (P28472 26-473) above
human recombinant α5β3γ2 GABAA receptor, sequence (P18507 40-475 partner): as the sequence (P18507 40-475) above
Outline: as §1

α1β2γ2 GABAA receptor [11] = molecular target: T1, α1β2γ2 GABAA receptor; experiment: Whole cell patch clamp, GABA-evoked currents, α1β2γ2 in Ltk cells; type: cell-based
Outline: (§3)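 Whole-cell patch clamp at −80 mV in Ltk cells (stable α1β2γ2, n = 7; α2β2γ2, n = 3) or CHO cells (transient α4β3δ, n = 6). Each cell received test compound (0.1% DMSO) sequentially at 0.01–10 μM, 30 s before each 2 s pulse of 2 μM GABA. Gravity-fed perfusion, exchange within 300–500 ms. For δ-containing cells, DS-2 was applied at the end to confirm δ expression. Potentiation = peak ratio ×100.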

[12] = Plasma concentrations in rats designated for pharmacokinetic analysis; type: in vivo; settings: rat, po
sigma = settings: 10 μM, ref Martinez-Botella et al., 2017; cited from earlier work
[13] = molecular target: human recombinant α1β1γ2 GABAA receptor (Homo sapiens, UniProt P14867+P18505); experiment: Two electrode voltage clamp, α1β1γ2 in Xenopus oocytes; type: cell-based
Outline: as §2

[14] = test system: 22 nuclear hormone receptors; settings: ref Martinez-Botella et al., 2017; cited from earlier work
[15] = molecular target: human recombinant α1β3γ2 GABAA receptor (Homo sapiens, UniProt P14867+P28472); experiment: IonWorks Barracuda patch clamp, α1β3γ2 in HEK cells; type: cell-based
human recombinant α1β3γ2 GABAA receptor, sequence (P14867 28-456): as the sequence (P14867 28-456) above
human recombinant α1β3γ2 GABAA receptor, sequence (P28472 26-473): as the sequence (P28472 26-473) above
human recombinant α1β3γ2 GABAA receptor, sequence (P18507 40-475 partner): as the sequence (P18507 40-475) above
Outline: as §1

[16] = molecular target: human recombinant α2β2γ2 GABAA receptor (Homo sapiens, UniProt P47869+P47870); experiment: Whole cell patch clamp, GABA-evoked currents, α2β2γ2 in Ltk cells; type: cell-based
human recombinant α2β2γ2 GABAA receptor, sequence (P47869 29-451): as the sequence (P47869 29-451) above
human recombinant α2β2γ2 GABAA receptor, sequence (P47870 25-512 limits assumed): as the sequence (P47870 25-512 limits assumed) above
human recombinant α2β2γ2 GABAA receptor, sequence (P18507 40-475 partner): as the sequence (P18507 40-475) above
Outline: as §3

glycine = settings: 10 μM, ref Martinez-Botella et al., 2017; cited from earlier work
[17] = test system: transient receptor potential cation channel subfamily V member 1 receptor; settings: 10 μM; ref Martinez-Botella et al., 2017; cited from earlier work
α4β3δ GABAA receptor [18] = molecular target: T2, α4β3δ GABAA receptor; experiment: Whole cell patch clamp, GABA-evoked currents, α4β3δ in CHO cells; type: cell-based
Outline: as §3

[19] = molecular target: human recombinant α3β3γ2 GABAA receptor (Homo sapiens, UniProt P28472+P34903); experiment: IonWorks Barracuda patch clamp, α3β3γ2 in HEK cells; type: cell-based
human recombinant α3β3γ2 GABAA receptor, sequence (P34903 29-492): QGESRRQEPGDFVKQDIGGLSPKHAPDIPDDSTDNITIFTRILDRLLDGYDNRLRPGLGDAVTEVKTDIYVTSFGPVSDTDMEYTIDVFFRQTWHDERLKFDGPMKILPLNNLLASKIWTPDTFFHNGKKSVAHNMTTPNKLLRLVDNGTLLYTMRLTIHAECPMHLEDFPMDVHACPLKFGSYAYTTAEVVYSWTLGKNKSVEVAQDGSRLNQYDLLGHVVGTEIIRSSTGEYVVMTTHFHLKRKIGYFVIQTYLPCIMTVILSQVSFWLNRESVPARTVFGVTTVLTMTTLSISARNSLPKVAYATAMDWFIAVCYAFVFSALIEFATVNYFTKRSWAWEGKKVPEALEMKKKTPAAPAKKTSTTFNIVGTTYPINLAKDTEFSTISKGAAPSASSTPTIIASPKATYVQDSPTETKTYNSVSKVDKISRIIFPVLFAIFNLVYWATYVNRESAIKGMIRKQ
human recombinant α3β3γ2 GABAA receptor, sequence (P28472 26-473): as the sequence (P28472 26-473) above
human recombinant α3β3γ2 GABAA receptor, sequence (P18507 40-475 partner): as the sequence (P18507 40-475) above
Outline: as §1

CN1C(=O)CN=C(c2ccccc2)c2cc(Cl)ccc21 [DZP, diazepam, reference compound]
enhancement of GABA currents (α1β2γ2 GABAA receptor [1]; 100 nM DZP alone, α1β2γ2, 2 μM GABA): 104%
concentration applied alone required to reach 150% effect level (α1β2γ2 GABAA receptor [1]): 360 nM
potentiation of current when applied alone (α4β3δ GABAA receptor [2]; α4β3δ, DZP alone): did not potentiate

O=S(=O)(O)C1CCNCC1 [P4S, piperidine-4-sulphonic acid]
EC50 (α1β2γ2 GABAA receptor [3]; P4S alone): 45000 nM and 44500 nM
EC50 (α1β2γ2 GABAA receptor [3]; with 200 nM zuranolone): 25200 nM
Emax of P4S (α1β2γ2 GABAA receptor [3]; P4S alone, normalized to maximum current evoked by saturating GABA (100 μM)): 25%

C[C@@]1(O)CC[C@H]2[C@H](CC[C@@H]3[C@@H]2CC[C@]2(C)[C@@H](C(=O)Cn4cc(C#N)cn4)CC[C@@H]32)C1 [zuranolone, 3α-Hydroxy-3β-methyl-21-(4-cyano-1H-pyrazol-1’-yl)-19-nor-5β-pregnan-20-one]
latency to tonic seizures (PTZ-induced seizures; mouse, 0.3 mg/kg PO, non-significant trend (p = 0.06)): 1033 ± 179 s
latency to tonic seizures (PTZ-induced seizures; mouse, 1, 3, and 10 mg/kg PO, 60 min prior to 120 mg/kg PTZ): ≥ 1688 ± 56 s
sleep or wake time (β-band EEG power; 0.3 mg/kg PO): No changes in sleep or wake time
β-band EEG power relative to vehicle (β-band EEG power; 0.3 mg/kg PO, p = 0.58): did not elicit a significant increase
time of β-band EEG power peak post dose (β-band EEG power; 3 mg/kg PO): approximately 0.5 h
β-band EEG power at one hour vs vehicle (β-band EEG power; 3 mg/kg PO, p < 0.0005): significantly greater than vehicle
sleep time (β-band EEG power; 3 mg/kg PO): increased sleep time during the first hour
time of β-band EEG power peak (β-band EEG power; 20 mg/kg PO): ≤ 30 min
sleep time (β-band EEG power; 20 mg/kg PO): increased time spent in sleep during all three hours
β-band EEG power at one hour vs vehicle (β-band EEG power; 20 mg/kg PO, p = 0.79): not significantly different from vehicle
selectivity for GABAA receptors vs other ion channel and hormone receptors [4]: selective
time of maximum plasma concentration (Cmax) post dose ([5]; 10 mg/kg IP): 30 min
time of maximum plasma concentration (Cmax) post dose ([5]; 10 mg/kg PO): 30 min
Cmax ([5]; ip): 3200 ng/mL
bioavailability ([5]; ip): 89%
Cmax ([5]; po): 1340 ng/mL
bioavailability ([5]; po): 62%
EC50 [6]: 516 nM
brain concentrations [7]: 60 to 143 ng/g
tonic current density (dentate granule cells; 0.1 μM): 2.48 ± 0.7 pA/pF
sIPSC amplitude (dentate granule cells; 0.1 μM): 99 ± 26 pA
sIPSC decay (dentate granule cells; 0.1 μM): 10 ± 1 ms
tonic current density (dentate granule cells; 1 μM): 5.55 ± 1.3 pA/pF
sIPSC amplitude (dentate granule cells; 1 μM): 57 ± 7 pA
sIPSC decay (dentate granule cells; 1 μM): 24 ± 4 ms
sIPSC frequency (dentate granule cells; following zuranolone exposure): no change
tolerability ([8]; oral administration): generally well tolerated
pharmacokinetics following oral administration [8]: predictable pharmacokinetics
effects at 8 cardiac ion channels (8 cardiac ion channels): no significant effects
EC50 [9]: 780 nM
EC50 (α1β2γ2 GABAA receptor [1]): 844 nM
concentration required to potentiate the current greater than 150% (α1β2γ2 GABAA receptor [1]; α1β2γ2, coapplied with 100 nM DZP): 10 nM
interaction of zuranolone and DZP by isobolographic analysis (α1β2γ2 GABAA receptor [1]; α1β2γ2, coapplied zuranolone and DZP): synergistically
maximal potentiation (α1β2γ2 GABAA receptor [1]; α1β2γ2, in the presence of 100 nM DZP): 1084%
concentration applied alone required to reach 150% effect level (α1β2γ2 GABAA receptor [1]): 315 nM
maximal potentiation (α1β2γ2 GABAA receptor [1]; α1β2γ2, without DZP): 511%
EC50 [10]: 298 nM
Emax ([10]; HEK293): 534%
EC50 (α1β2γ2 GABAA receptor [11]): 430 nM
concentration at 60 min ([12]; 0.3 mg/kg): 22 ng/mL
concentration at 60 min ([12]; 3 mg/kg): 301 ng/mL
concentration at 60 min ([12]; 20 mg/kg): 1470 ng/mL
EC50 (α4β3δ GABAA receptor [2]): 135 nM
inhibition of radioligand binding (sigma): 87%
EC50 [13]: 1260 nM
effects at 22 nuclear hormone receptors [14]: no significant effects
EC50 [15]: 390 nM
Emax ([15]; HEK293): 684%
EC50 [16]: 184 nM
inhibition of radioligand binding (glycine): 57%
antagonist activity [17]: 96%
EC50 (α4β3δ GABAA receptor [18]): 118 nM
Emax (α4β3δ GABAA receptor [18]; CHO): 556%
EC50 [19]: 293 nM
Emax ([19]; HEK293): 291%
